Converted amounts (≈) assume the structure as drawn. The source made the active and inactive calls. The calls are words filed in the database; no cut-off is given here. Bounds are passed on as bounds.

The subject of experiment [1] is Staphylococcus aureus. As to the kind of experiment: Induction of intracellular oxidant species generation in Staphylococcus aureus ATCC 25923 after 1 hr by colorimetric based NBT assay. The format is functional, organism-based. An outline of the steps:
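Cells at OD600 1.5 in HBSS mixed with 1 mg/mL aqueous NBT and agent (added from 2 mM stock) or DMSO/water, shaken for 1 h at 37 °C. Stopped with 0.1 M HCl and centrifuged; pellet formazan solubilized in DMSO/KOH/HBSS and read at OD560.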

In experiment [2] the test system is Staphylococcus aureus. As to the kind of experiment: Induction of intracellular oxidant species generation in Staphylococcus aureus ATCC 25923 by DCFH-DA dye based fluorescence assay. The format is functional, organism-based. An outline of the steps: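 OD600 1.5 suspension of S. aureus […] in HBSS given agent (from 2 or 10 mM stock), DMSO or water, then DCFH diacetate from a 100 μM stock in DMSO. Intracellular oxidation read by fluorescence (ex 485, em 535 nm).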

The subject of experiment [3] is Bacillus anthracis. Nature of the experiment: Antibacterial activity against Bacillus anthracis Sterne 34F2 assessed as zone of inhibition by disc diffusion method. The format is functional.
Experiment [4] concerns Enterococcus faecium. Nature of the experiment: Antibacterial activity against vancomycin-resistant Enterococcus faecium ATCC 700221 assessed as zone of inhibition by disc diffusion method. In kind it is functional.
The subject of experiment [5] is Enterococcus faecalis. Nature of the experiment: Antibacterial activity against vancomycin-susceptible Enterococcus faecalis ATCC 29212 assessed as zone of inhibition by disc diffusion method. In kind it is functional.
For experiment [6], the system named is Staphylococcus aureus. As to the kind of experiment: Antibacterial activity against methicillin-susceptible Staphylococcus aureus ATCC 25923 assessed as zone of inhibition by disc diffusion method. In kind it is functional.
In experiment [7] the test system is Staphylococcus aureus. As to the kind of experiment: Antibacterial activity against community acquired methicillin-resistant Staphylococcus aureus BAA 1747 assessed as zone of inhibition by disc diffusion method. In kind it is functional.
In experiment [8] the test system is Staphylococcus aureus. As to the kind of experiment: Antibacterial activity against hospital acquired methicillin-resistant Staphylococcus aureus ATCC 43300 assessed as zone of inhibition by disc diffusion method. In kind it is functional.
Experiment [9] has as its system Staphylococcus aureus. Nature of the experiment: Antibacterial activity against heterogeneous vancomycin-intermediate resistant Staphylococcus aureus Mu3 ATCC 700698 assessed as zone of inhibition by disc diffusion method. In kind it is functional.
The subject of experiment [10] is Staphylococcus aureus. As to the kind of experiment: Antibacterial activity against vancomycin-intermediate resistant Staphylococcus aureus Mu50 ATCC 700699 assessed as zone of inhibition by disc diffusion method. In kind it is functional.
Experiment [11] has as its system Staphylococcus aureus. Nature of the experiment: Antibacterial activity against vancomycin-resistant Staphylococcus aureus HIP11714 assessed as zone of inhibition by disc diffusion method. The format is functional.
Experiment [12] relates to Staphylococcus epidermidis. Nature of the experiment: Antibacterial activity against Staphylococcus epidermidis ATCC 14990 assessed as zone of inhibition by disc diffusion method. In kind it is functional.
In experiment [13] the test system is Staphylococcus aureus. As to the kind of experiment: Antibacterial activity against methicillin-susceptible Staphylococcus aureus ATCC 25923 assessed as bacterial growth inhibition incubated for 20 hrs by broth dilution method. The format is functional. The gist of the method:
(§1)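 Broth microdilution: 0.5 McFarland suspension from an overnight culture, diluted 1:100 in cation-adjusted Mueller Hinton broth (CAMHB), given serial dilutions of test agent for 20 h at 37 °C. MIC is the lowest concentration with no visible growth.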

The test system of experiment [14] is Staphylococcus aureus. As to the kind of experiment: Bactericidal activity against methicillin-susceptible Staphylococcus aureus ATCC 25923 assessed as bacterial killing incubated for over night. The format is functional. The gist of the method:
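5 μL from each well was spotted on agar and incubated overnight. MBC was taken as the lowest concentration with no visible growth.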

The test system of experiment [15] is Staphylococcus aureus. Nature of the experiment: Ratio of MBC to MIC against methicillin-susceptible Staphylococcus aureus ATCC 25923. The format is functional. An outline of the steps: (§2)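 For MBC, 5 μL from each well was spotted on agar and incubated overnight; MBC is the lowest concentration with no visible growth. Ratio taken as MBC over MIC.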
Experiment [16] relates to Staphylococcus aureus. As to the kind of experiment: Antibacterial activity against methicillin-resistant Staphylococcus aureus ATCC 43300 assessed as bacterial growth inhibition incubated for 20 hrs by broth dilution method. In kind it is functional. The gist of the method: as §1
In experiment [17] the test system is Staphylococcus aureus. Nature of the experiment: Bactericidal activity against methicillin-resistant Staphylococcus aureus ATCC 43300 assessed as bacterial killing incubated for over night. In kind it is functional. The gist of the method: as §2
In experiment [18] the test system is Staphylococcus aureus. As to the kind of experiment: Ratio of MBC to MIC against methicillin-resistant Staphylococcus aureus ATCC 43300. The format is functional. The gist of the method:
as §2

The test system of experiment [19] is Staphylococcus aureus. Nature of the experiment: Antibacterial activity against linezolid-resistant Staphylococcus aureus assessed as bacterial growth inhibition incubated for 20 hrs by broth dilution method. In kind it is functional. An outline of the steps: as §1
Experiment [20] relates to Staphylococcus aureus. As to the kind of experiment: Bactericidal activity against linezolid-resistant Staphylococcus aureus assessed as bacterial killing incubated for over night.
In experiment [21] the test system is Staphylococcus aureus. As to the kind of experiment: Ratio of MBC to MIC against linezolid-resistant Staphylococcus aureus. The format is functional. An outline of the steps:
as §2

The test system of experiment [22] is Staphylococcus aureus. Nature of the experiment: Antibacterial activity against heterogeneous vancomycin-intermediate Staphylococcus aureus Mu3 ATCC 700698 assessed as bacterial growth inhibition incubated for 20 hrs by broth dilution method. In kind it is functional. The gist of the method:
as §1

The test system of experiment [23] is Staphylococcus aureus. Nature of the experiment: Bactericidal activity against heterogeneous vancomycin-intermediate Staphylococcus aureus Mu3 ATCC 700698 assessed as bacterial killing incubated for over night. In kind it is functional. An outline of the steps:
as §2

In experiment [24] the test system is Staphylococcus aureus. As to the kind of experiment: Ratio of MBC to MIC against heterogeneous vancomycin-intermediate Staphylococcus aureus Mu3 ATCC 700698. The format is functional. The gist of the method:
as §2

For experiment [25], the system named is Staphylococcus aureus. Nature of the experiment: Antibacterial activity against vancomycin-intermediate resistant Staphylococcus aureus Mu50 ATCC 700699 assessed as bacterial growth inhibition incubated for 20 hrs by broth dilution method. In kind it is functional. The gist of the method: as §1
In experiment [26] the test system is Staphylococcus aureus. Nature of the experiment: Bactericidal activity against vancomycin-intermediate resistant Staphylococcus aureus Mu50 ATCC 700699 assessed as bacterial killing incubated for over night. In kind it is functional. The gist of the method:
as §2

Experiment [27] has as its system Staphylococcus aureus. Nature of the experiment: Ratio of MBC to MIC against vancomycin-intermediate resistant Staphylococcus aureus Mu50 ATCC 700699. The format is functional. The gist of the method:
as §2

The test system of experiment [28] is Staphylococcus aureus. As to the kind of experiment: Antibacterial activity against vancomycin-resistant Staphylococcus aureus HIP11714 assessed as inhibition of bacterial growth incubated for 20 hrs by broth microdilution method. The format is functional. Particulars: HIP11714, 20 h. An outline of the steps:
as §1

In experiment [29] the test system is Staphylococcus aureus. As to the kind of experiment: Antibacterial activity against vancomycin-intermediate Staphylococcus aureus clinical isolate 12 assessed as bacterial growth inhibition after 20 hrs by broth microdilution assay. In kind it is functional. The gist of the method: as §1
Experiment [30] has as its system Staphylococcus aureus. As to the kind of experiment: Antibacterial activity against vancomycin-resistant Staphylococcus aureus clinical isolate 10 assessed as bacterial growth inhibition after 20 hrs by broth microdilution assay. The format is functional. The gist of the method: as §1
In experiment [31] the test system is Staphylococcus aureus. Nature of the experiment: Antibacterial activity against methicillin-susceptible Staphylococcus aureus ATCC 25923 in presence of glutathione. The format is functional. An outline of the steps: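 Broth microdilution MIC: a 0.5 McFarland suspension from overnight culture was diluted 1:100 in cation-adjusted Mueller Hinton broth supplemented with glutathione 100 μM. It was exposed to serial dilutions for 20 h at 37 °C. MIC was taken as the lowest concentration with no visible growth.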

The subject of experiment [32] is Staphylococcus aureus. As to the kind of experiment: Antibacterial activity against methicillin-susceptible Staphylococcus aureus ATCC 25923 in presence of 0.05% v/v albumin. In kind it is functional.
Experiment [33] concerns Staphylococcus aureus. As to the kind of experiment: Antibacterial activity against methicillin-susceptible Staphylococcus aureus ATCC 25923 in presence of 5% v/v serum. In kind it is functional.
Experiment [34] relates to Staphylococcus aureus. Nature of the experiment: Antibacterial activity against methicillin-susceptible Staphylococcus aureus ATCC 25923 in presence of 10% v/v serum. The format is functional.

Regarding `Oc1cc(Cl)ccc1Oc1ccc(Cl)cc1Cl`, the result in experiment [1] and in [2] was Active.
On to `CN[C@H](CC(C)C)C(=O)N[C@H]1C(=O)N[C@@H](CC(N)=O)C(=O)N[C@H]2C(=O)N[C@H]3C(=O)N[C@H](C(=O)N[C@H](C(=O)O)c4cc(O)cc(O)c4-c4cc3ccc4O)[C@H](O)c3ccc(c(Cl)c3)Oc3cc2cc(c3O[C@@H]2O[C@H](CO)[C@@H](O)[C@H](O)[C@H]2O[C@H]2C[C@](C)(N)[C@H](O)[C@H](C)O2)Oc2ccc(cc2Cl)[C@H]1O` [VANCOMYCIN], for which the “diameter of the inhibition zone (DIZ)” value in experiment [3] amounted to 26 mm; in experiment [4] it was 0 mm; in [5], 21 mm; in experiment [6], 22 mm; in experiment [7], 20 mm; in experiment [8], 21 mm. For the same molecule, the “diameter of the inhibition zone (DIZ)” value is listed as 20 mm in [9], 20 mm in experiment [10], 11 mm in experiment [11] and 24 mm in experiment [12]. Also, the MIC is 0.78 µM (≈ 1.13 µg/mL) in experiment [13]; 0.39 µM (≈ 0.565 µg/mL) in [16]; 0.78 µM (≈ 1.13 µg/mL) in experiment [19]; 0.78 µM (≈ 1.13 µg/mL) in experiment [22]; 3.13 µM (≈ 4.54 µg/mL) in experiment [25]; over 50 µM in experiment [28]. In addition, the minimal inhibitory concentration (MIC) in experiment [31], in experiment [32], in experiment [33] and in [34] was 0.78 µM throughout. Besides, the MBC is 1.56 µM (≈ 2.26 µg/mL) in experiment [14]; 0.78 µM (≈ 1.13 µg/mL) in [17]; 1.56 µM (≈ 2.26 µg/mL) in experiment [20]; 0.78 µM (≈ 1.13 µg/mL) in experiment [23]; 3.13 µM (≈ 4.54 µg/mL) in [26]. The Ratio was found to be 2 in experiment [15]; 2 in [18]; 2 in experiment [21]; 1 in [24]; 1 in experiment [27]. The MIC50 was 3.13 µM (≈ 4.54 µg/mL) in experiment [29] and over 50 µM in [30]. In addition, the MIC90 in [29] was 3.13 µM (≈ 4.54 µg/mL); in [30] it was over 50 µM.

The values above are taken from ChEMBL document CHEMBL4715813, “Allicin-inspired pyridyl disulfides as antimicrobial agents for multidrug-resistant Staphylococcus aureus” (Eur J Med Chem, 2018).
